Test results from ChEMBL document CHEMBL1142148, “Antibiotic susceptibility profile of bifidobacteria as affected by oxgall, acid, and hydrogen peroxide stress” (2007).
Values after ≈ are worked out from the molar mass of the structure shown.

Legend:
Bifidobacterium animalis [1] = assay: Antimicrobial activity against Bifidobacterium animalis ATCC 27536; format: functional
Summary of the method: (§1)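 Broth microdilution in MRS plus 0.05% L-cysteine-HCl. Mid-log culture adjusted to OD650 0.1, giving about 2.5 × 10^4 to 5.0 × 10^4 CFU/well, then added to twofold serial dilutions of agent. Plates incubated anaerobically at 37°C for 18 h and read at OD650. MIC is the lowest concentration matching the uninoculated blank OD, taken as the median of four repeats.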

Bifidobacterium bifidum [2] = assay: Antimicrobial activity against Bifidobacterium bifidum R0071; format: functional; summary of the method: as §1
Bifidobacterium bifidum [3] = assay: Antimicrobial activity against Bifidobacterium bifidum ATCC 15696; format: functional; summary of the method: as §1
Bifidobacterium bifidum [4] = assay: Antimicrobial activity against Bifidobacterium bifidum BB12; format: functional; summary of the method: as §1
Bifidobacterium breve [5] = assay: Antimicrobial activity against Bifidobacterium breve ATCC 15700; format: functional; summary of the method: as §1
[6] = Antimicrobial activity against Bifidobacterium infantis ATCC 15697; format: functional, Bifidobacterium longum subsp. infantis; settings: Bifidobacterium longum; summary of the method: as §1
Bifidobacterium longum [7] = assay: Antimicrobial activity against Bifidobacterium longum ATCC 15708; format: functional; summary of the method: as §1
Bifidobacterium longum [8] = assay: Antimicrobial activity against Bifidobacterium longum R0175; format: functional; summary of the method: as §1
Bifidobacterium longum [9] = assay: Antimicrobial activity against Bifidobacterium longum P/N 601377; format: functional; summary of the method: as §1
[10] = test system: Bifidobacterium pseudolongum; assay: Antimicrobial activity against Bifidobacterium pseudolongum ATCC 25562; format: functional; summary of the method: as §1
[11] = test system: Bifidobacterium thermophilum; assay: Antimicrobial activity against Bifidobacterium thermophilum ATCC 25866; format: functional; summary of the method: as §1
Bifidobacterium breve [12] = assay: Antimicrobial activity against Bifidobacterium breve R0070; format: functional; summary of the method: as §1
Bifidobacterium animalis [13] = assay: Antimicrobial activity against 60 min 1 M HCl-stressed Bifidobacterium animalis ATCC 27536 after 18 hrs; format: functional
Summary of the method: (§2)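 Mid-log MRS culture pelleted and resuspended in MRS broth brought to pH 2.0 with 1 M HCl, held anaerobically at 37°C for 60 min, then subcultured in MRS (pH 6.5) for 24 h anaerobically before MIC testing by broth microdilution (as for unstressed cells). Table footnote gives 18 h anaerobic regrowth after the stress. MIC is the median of four repetitions.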

Bifidobacterium bifidum [14] = assay: Antimicrobial activity against 60 min 1 M HCl-stressed Bifidobacterium bifidum R0071 after 18 hrs; format: functional; summary of the method: as §2
Bifidobacterium bifidum [15] = assay: Antimicrobial activity against 60 min 1 M HCl-stressed Bifidobacterium bifidum BB12 after 18 hrs; format: functional; summary of the method: as §2
Bifidobacterium breve [16] = assay: Antimicrobial activity against 60 min 1 M HCl-stressed Bifidobacterium breve ATCC 15700 after 18 hrs; format: functional; summary of the method: as §2
Bifidobacterium breve [17] = assay: Antimicrobial activity against 60 min 1 M HCl-stressed Bifidobacterium breve R0070 after 18 hrs; format: functional; summary of the method: as §2
[18] = Antimicrobial activity against 60 min 1 M HCl-stressed Bifidobacterium infantis ATCC 15697 after 18 hrs; format: functional, Bifidobacterium longum subsp. infantis; settings: Bifidobacterium longum; summary of the method: as §2
Bifidobacterium longum [19] = assay: Antimicrobial activity against 60 min 1 M HCl-stressed Bifidobacterium longum ATCC 15707 after 18 hrs; format: functional; summary of the method: as §2
Bifidobacterium longum [20] = assay: Antimicrobial activity against 60 min 1 M HCl-stressed Bifidobacterium longum R0175 after 18 hrs; format: functional; summary of the method: as §2
Bifidobacterium longum [21] = assay: Antimicrobial activity against 60 min 1 M HCl-stressed Bifidobacterium longum P/N 601377 after 18 hrs; format: functional; summary of the method: as §2
[22] = test system: Bifidobacterium pseudolongum; assay: Antimicrobial activity against 60 min 1 M HCl-stressed Bifidobacterium pseudolongum ATCC 25562 after 18 hrs; format: functional; summary of the method: as §2
[23] = test system: Bifidobacterium thermophilum; assay: Antimicrobial activity against 60 min 1 M HCl-stressed Bifidobacterium thermophilum ATCC 25866 after 18 hrs; format: functional; summary of the method: as §2
Bifidobacterium animalis [24] = assay: Antimicrobial activity against 90 mins oxgall-stressed Bifidobacterium animalis ATCC 27536 after 18 hrs; format: functional
Summary of the method: (§3)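 Cells pelleted from mid-log MRS culture and resuspended in MRS (initial pH 6.5) with 0.3% (wt/vol) oxgall for 90 min anaerobically at 37°C. They were then regrown in MRS pH 6.5 for 24 h (footnote: 18 h) anaerobically and tested for MIC by the same broth microdilution assay. Median of four repetitions.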

Bifidobacterium bifidum [25] = assay: Antimicrobial activity against 90 mins oxgall-stressed Bifidobacterium bifidum R0071 after 18 hrs; format: functional; summary of the method: as §3
Bifidobacterium bifidum [26] = assay: Antimicrobial activity against 90 mins oxgall-stressed Bifidobacterium bifidum ATCC 15696 after 18 hrs; format: functional; summary of the method: as §3
Bifidobacterium bifidum [27] = assay: Antimicrobial activity against 90 mins oxgall-stressed Bifidobacterium bifidum BB12 after 18 hrs; format: functional; summary of the method: as §3
Bifidobacterium breve [28] = assay: Antimicrobial activity against 90 mins oxgall-stressed Bifidobacterium breve ATCC 15700 after 18 hrs; format: functional; summary of the method: as §3
Bifidobacterium breve [29] = assay: Antimicrobial activity against 90 mins oxgall-stressed Bifidobacterium breve R0070 after 18 hrs; format: functional; summary of the method: as §3
[30] = Antimicrobial activity against 90 mins oxgall-stressed Bifidobacterium infantis ATCC 15697 after 18 hrs; format: functional, Bifidobacterium longum subsp. infantis; settings: Bifidobacterium longum; summary of the method: as §3
Bifidobacterium longum [31] = assay: Antimicrobial activity against 90 mins oxgall-stressed Bifidobacterium longum ATCC 15707 after 18 hrs; format: functional; summary of the method: as §3
Bifidobacterium longum [32] = assay: Antimicrobial activity against 90 mins oxgall-stressed Bifidobacterium longum ATCC 15708 after 18 hrs; format: functional; summary of the method: as §3
Bifidobacterium longum [33] = assay: Antimicrobial activity against Bifidobacterium longum ATCC 15707; format: functional; summary of the method: as §1
Bifidobacterium longum [34] = assay: Antimicrobial activity against 90 mins oxgall-stressed Bifidobacterium longum R0175 after 18 hrs; format: functional; summary of the method: as §3
Bifidobacterium longum [35] = assay: Antimicrobial activity against 90 mins oxgall-stressed Bifidobacterium longum P/N 601377 after 18 hrs; format: functional; summary of the method: as §3
[36] = test system: Bifidobacterium pseudolongum; assay: Antimicrobial activity against 90 mins oxgall-stressed Bifidobacterium pseudolongum ATCC 25562 after 18 hrs; format: functional; summary of the method: as §3
[37] = test system: Bifidobacterium thermophilum; assay: Antimicrobial activity against 90 mins oxgall-stressed Bifidobacterium thermophilum ATCC 25866 after 18 hrs; format: functional; summary of the method: as §3
Bifidobacterium animalis [38] = assay: Antimicrobial activity against 90 mins hydrogen peroxide-stressed Bifidobacterium animalis ATCC 27536 after 18 hrs; format: functional
Summary of the method: (§4)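 Stress applied for 90 min at 37°C under anaerobic conditions, using MRS (initial pH 6.5) containing H2O2 at each strain's own inhibitory concentration. The H2O2 level was set beforehand by microplate tolerance testing. Challenged cells were regrown in MRS for 24 h (footnote: 18 h) before MIC testing by broth microdilution. Median of four repetitions.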

Bifidobacterium bifidum [39] = assay: Antimicrobial activity against 90 mins hydrogen peroxide-stressed Bifidobacterium bifidum R0071 after 18 hrs; format: functional; summary of the method: as §4
Bifidobacterium bifidum [40] = assay: Antimicrobial activity against 90 mins hydrogen peroxide-stressed Bifidobacterium bifidum BB12 after 18 hrs; format: functional; summary of the method: as §4
Bifidobacterium breve [41] = assay: Antimicrobial activity against 90 mins hydrogen peroxide-stressed Bifidobacterium breve ATCC 15700 after 18 hrs; format: functional; summary of the method: as §4
Bifidobacterium breve [42] = assay: Antimicrobial activity against 90 mins hydrogen peroxide-stressed Bifidobacterium breve R0070 after 18 hrs; format: functional; summary of the method: as §4
Bifidobacterium longum [43] = assay: Antimicrobial activity against 90 mins hydrogen peroxide-stressed Bifidobacterium longum ATCC 15707 after 18 hrs; format: functional; summary of the method: as §4
Bifidobacterium longum [44] = assay: Antimicrobial activity against 90 mins hydrogen peroxide-stressed Bifidobacterium longum ATCC 15708 after 18 hrs; format: functional; summary of the method: as §4
Bifidobacterium longum [45] = assay: Antimicrobial activity against 90 mins hydrogen peroxide-stressed Bifidobacterium longum R0175 after 18 hrs; format: functional; summary of the method: as §4
Bifidobacterium longum [46] = assay: Antimicrobial activity against 90 mins hydrogen peroxide-stressed Bifidobacterium longum P/N 601377 after 18 hrs; format: functional; summary of the method: as §4
[47] = test system: Bifidobacterium thermophilum; assay: Antimicrobial activity against 90 mins hydrogen peroxide-stressed Bifidobacterium thermophilum ATCC 25866 after 18 hrs; format: functional; summary of the method: as §4

SMILES: Cc1onc(-c2ccccc2Cl)c1C(=O)N[C@@H]1C(=O)N2[C@@H]1SC(C)(C)[C@@H]2C(=O)O [CLOXACILLIN]
- MIC (Bifidobacterium animalis [1]): 3.9 µg/mL (≈ 8.95 µM)
- MIC (Bifidobacterium bifidum [2]): 15.6 µg/mL (≈ 35.8 µM)
- MIC (Bifidobacterium bifidum [3]): 7.8 µg/mL (≈ 17.9 µM)
- MIC (Bifidobacterium bifidum [4]): 0.98 µg/mL (≈ 2.25 µM)
- MIC (Bifidobacterium breve [5]): 15.6 µg/mL (≈ 35.8 µM)
- MIC [6]: 15.6 µg/mL (≈ 35.8 µM)
- MIC (Bifidobacterium longum [7]): 7.8 µg/mL (≈ 17.9 µM)
- MIC (Bifidobacterium longum [8]): 62.5 µg/mL (≈ 143 µM)
- MIC (Bifidobacterium longum [9]): 31.2 µg/mL (≈ 71.6 µM)
- MIC [10]: 3.9 µg/mL (≈ 8.95 µM)
- MIC [11]: 15.6 µg/mL (≈ 35.8 µM)
- MIC (Bifidobacterium breve [12]): 31.2 µg/mL (≈ 71.6 µM)
- MIC (Bifidobacterium animalis [13]): 3.9 µg/mL (≈ 8.95 µM)
- MIC (Bifidobacterium bifidum [14]): 15.6 µg/mL (≈ 35.8 µM)
- MIC (Bifidobacterium bifidum [15]): 0.98 µg/mL (≈ 2.25 µM)
- MIC (Bifidobacterium breve [16]): 125 µg/mL (≈ 287 µM)
- MIC (Bifidobacterium breve [17]): 15.6 µg/mL (≈ 35.8 µM)
- MIC [18]: 125 µg/mL (≈ 287 µM)
- MIC (Bifidobacterium longum [19]): 15.6 µg/mL (≈ 35.8 µM)
- MIC (Bifidobacterium longum [20]): 0.98 µg/mL (≈ 2.25 µM)
- MIC (Bifidobacterium longum [21]): 0.98 µg/mL (≈ 2.25 µM)
- MIC [22]: 0.98 µg/mL (≈ 2.25 µM)
- MIC [23]: 31.2 µg/mL (≈ 71.6 µM)
- MIC (Bifidobacterium animalis [24]): 125 µg/mL (≈ 287 µM)
- MIC (Bifidobacterium bifidum [25]): 62.5 µg/mL (≈ 143 µM)
- MIC (Bifidobacterium bifidum [26]): 62.5 µg/mL (≈ 143 µM)
- MIC (Bifidobacterium bifidum [27]): 1.9 µg/mL (≈ 4.36 µM)
- MIC (Bifidobacterium breve [28]): 3.9 µg/mL (≈ 8.95 µM)
- MIC (Bifidobacterium breve [29]): 31.2 µg/mL (≈ 71.6 µM)
- MIC [30]: 125 µg/mL (≈ 287 µM)
- MIC (Bifidobacterium longum [31]): 125 µg/mL (≈ 287 µM)
- MIC (Bifidobacterium longum [32]): 125 µg/mL (≈ 287 µM)
- MIC (Bifidobacterium longum [33]): 15.6 µg/mL (≈ 35.8 µM)
- MIC (Bifidobacterium longum [34]): 125 µg/mL (≈ 287 µM)
- MIC (Bifidobacterium longum [35]): 62.5 µg/mL (≈ 143 µM)
- MIC [36]: 62.5 µg/mL (≈ 143 µM)
- MIC [37]: 62.5 µg/mL (≈ 143 µM)
- MIC (Bifidobacterium animalis [38]): 3.9 µg/mL (≈ 8.95 µM)
- MIC (Bifidobacterium bifidum [39]): 31.2 µg/mL (≈ 71.6 µM)
- MIC (Bifidobacterium bifidum [40]): 1.9 µg/mL (≈ 4.36 µM)
- MIC (Bifidobacterium breve [41]): 3.9 µg/mL (≈ 8.95 µM)
- MIC (Bifidobacterium breve [42]): 15.6 µg/mL (≈ 35.8 µM)
- MIC (Bifidobacterium longum [43]): 0.98 µg/mL (≈ 2.25 µM)
- MIC (Bifidobacterium longum [44]): 7.8 µg/mL (≈ 17.9 µM)
- MIC (Bifidobacterium longum [45]): 31.2 µg/mL (≈ 71.6 µM)
- MIC (Bifidobacterium longum [46]): 31.2 µg/mL (≈ 71.6 µM)
- MIC [47]: 7.8 µg/mL (≈ 17.9 µM)
